From ChEMBL document CHEMBL4024747, “Design, Synthesis, and Biological Activities of Vibsanin B Derivatives: A New Class of HSP90 C-Terminal Inhibitors” (J Med Chem, 2017) come the findings set out here.

For orientation: IC50 means the concentration needed to halve the response being measured. As usually defined, the half-life is the time needed for the level to fall by half in the phase considered. Read a high half-life as slow decline.

The structures appear in SMILES notation. Calls of active or inactive are those of the source.

The test system of data set [1] is BT-474. Nature of the data set: Cell cycle arrest in human BT474 cells assessed as accumulation at G2/M phase at 2.5 uM after 16 hrs by propidium iodide-staining based FACS analysis (reference value: 15.79%). Type of data set: functional. For orientation: In flow cytometry, cells or beads pass a laser one at a time.
For the next data set, the system named is HeLa. Nature of the data set: Antiproliferative activity against human HeLa cells assessed as reduction in cell viability after 48 hrs by MTT assay. In kind it is functional, cell-based. (In general: Tetrazolium assays rely on reduction of a dye to a coloured formazan, in cell work by metabolically active cells.)
A further data set deals with A549. Nature of the data set: Antiproliferative activity against human A549 cells assessed as reduction in cell viability after 48 hrs by MTT assay. Type of data set: functional, cell-based. The note with it: A549, 48 h.
Data set [2] deals with T1, Heat shock protein HSP90 (Homo sapiens) (UniProt P07900+P08238). Nature of the data set: Inhibition of HSP90 in human BT474 cells assessed as decrease in Her2 protein expression at 1.25 to 5 uM after 24 hrs by Western blot analysis. In kind it is cell-based. The procedure, abridged: (§1)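 BT474 cells lysed directly in 2× Laemmli buffer; proteins resolved on 12% acrylamide gel and transferred to PVDF. Blocked overnight at 4 °C in 5% skim milk, then probed 1 h at room temperature with antibodies to HER2, pAkt, CDK4, HSP90, HSP70 and HSP27. Chemiluminescent detection with β-actin as loading control; run in triplicate.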
(In general: Immunoblotting shows a protein as a band on a membrane.)

The target of data set [3] is T1, Heat shock protein HSP90 (Homo sapiens). Kind of data set: Inhibition of HSP90 in human BT474 cells assessed as decrease in p-Akt expression at 1.25 to 5 uM after 24 hrs by Western blot analysis. In kind it is cell-based. The method, boiled down:
as §1

Data set [4] deals with BT-474. Kind of data set: Cell cycle arrest in human BT474 cells assessed as accumulation at G0/G1 phase at 5 uM after 16 hrs by propidium iodide-staining based FACS analysis (reference value: 74.88%). Type of data set: functional.
A further data set relates to Huh-7. Nature of the data set: Antiproliferative activity against human HuH7 cells assessed as reduction in cell viability after 48 hrs by MTT assay. Type of data set: functional, cell-based. The note with it: Huh-7, 48 h.
Data set [5] has as its system BT-474. Kind of data set: Cell cycle arrest in human BT474 cells assessed as accumulation at G0/G1 phase at 2.5 uM after 16 hrs by propidium iodide-staining based FACS analysis (reference value: 74.88%). Type of data set: functional.
For data set [6], the system named is BT-474. Kind of data set: Cell cycle arrest in human BT474 cells assessed as accumulation at subG1 phase at 2.5 uM after 16 hrs by propidium iodide-staining based FACS analysis (reference value: 0.81%). In kind it is functional.
Another data set has as its system BEAS-2B. Nature of the data set: Cytotoxicity against human BEAS2B cells assessed as reduction in cell viability after 48 hrs by MTT assay. In kind it is cell-based.
The subject of the next data set is SMMC-7721. Nature of the data set: Antiproliferative activity against human SMMC7721 cells assessed as reduction in cell viability after 48 hrs by MTT assay. The note with it: SMMC-7721, 48 h. In kind it is functional, cell-based.
A further data set deals with HL-60. Nature of the data set: Antiproliferative activity against human HL60 cells assessed as reduction in cell viability after 48 hrs by MTT assay. Type of data set: functional, cell-based. The note with it: HL-60, 48 h.
A further data set has as its system SK-BR-3. Kind of data set: Antiproliferative activity against human SKBR3 cells assessed as reduction in cell viability after 48 hrs by MTT assay. Type of data set: functional, cell-based. The note with it: SK-BR-3, 48 h.
The subject of data set [7] is BT-474. Nature of the data set: Cell cycle arrest in human BT474 cells assessed as accumulation at subG1 phase at 5 uM after 16 hrs by propidium iodide-staining based FACS analysis (reference value: 0.81%). In kind it is functional.
Data set [8] has as its system BT-474. Nature of the data set: Cell cycle arrest in human BT474 cells assessed as accumulation at S phase at 2.5 uM after 16 hrs by propidium iodide-staining based FACS analysis (reference value: 8.52%). Type of data set: functional.
Data set [9] in a line: Stability of compound in pH 7.4 PBS at 37 degreeC after 12 hrs by HPLC analysis. In kind it is physicochemical. The note with it: buffer, pH 7.4, 12 h. The method, boiled down:
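Solution stability determined by HPLC after incubation in PBS pH 7.4 at 37 °C for 12 h.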

The next data set concerns SW480. Kind of data set: Antiproliferative activity against human SW480 cells assessed as reduction in cell viability after 48 hrs by MTT assay. In kind it is functional, cell-based. The note with it: SW480, 48 h.
Data set [10] in a line: Half life of compound in toluene at 60 degreeC by HPLC analysis. Type of data set: physicochemical. The procedure, abridged:
(§2)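 Thermostability in toluene at 110 °C or 60 °C followed by HPLC; half-life estimated.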

Data set [11] is described as follows: Stability of compound in DMSO at 4 degreeC after 4 weeks HPLC analysis. Type of data set: physicochemical. The note with it: 672 h.
Data set [12] deals with Heat shock protein HSP 90-beta (Homo sapiens) (UniProt P08238). Kind of data set: Inhibition of FITC-geldanamycin binding to human FLAG-tagged HSP90beta N-terminal domain.
For a further data set, the species on record is Danio rerio. Nature of the data set: Toxicity in 3 days post fertilized zebrafish embryo assessed as changes in embryonic phenotypes at 4 to 16 uM after 12 hrs. The note with it: in vivo.
The test system of the next data set is MCF7. Nature of the data set: Antiproliferative activity against human MCF7 cells assessed as reduction in cell viability after 48 hrs by MTT assay. Type of data set: functional, cell-based. The note with it: MCF7, 48 h.
Data set [13] addresses T1, Heat shock protein HSP90 (Homo sapiens). Kind of data set: Inhibition of HSP90 in human BT474 cells assessed as induction of HSP27 expression at 1.25 to 5 uM after 24 hrs by Western blot analysis. In kind it is cell-based. The method, boiled down: as §1
For data set [14] the target is unchanged. Kind of data set: Inhibition of HSP90 in human BT474 cells assessed as induction of HSP70 expression at 1.25 to 5 uM after 24 hrs by Western blot analysis. Type of data set: cell-based. The method, boiled down:
as §1

The target in data set [15] is Heat shock protein HSP 90-beta (Homo sapiens) (UniProt P08238). Kind of data set: Inhibition of recombinant human Biotin-labeled N-terminal His/Avi-tagged HSP90beta C-terminal domain (527 to 724 residues) expressed in Escherichia coli interaction with GST-tagged Cyp40 at 100 uM after 30 mins by Alphascreen assay. The procedure, abridged:
(§3)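 AlphaScreen assay: biotin-labelled HSP90β C-terminus (aa 527–724) mixed with GST-Cyp40 and compound (1–100 μM; novobiocin 500 μM) for 30 min at room temperature. Glutathione acceptor beads added for 30 min, then streptavidin donor beads for 10 min. Excitation at 680 nm, emission read at 520–620 nm; percent activity calculated against enzyme and background wells.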

Data set [16] relates to BT-474. Kind of data set: Cell cycle arrest in human BT474 cells assessed as accumulation at S phase at 5 uM after 16 hrs by propidium iodide-staining based FACS analysis (reference value: 8.52%). Type of data set: functional.
Data set [17] addresses Luciferin 4-monooxygenase (Photinus pyralis) (UniProt P08659). Nature of the data set: Inhibition of firefly luciferase activity using luciferin substrate at 10 uM after 30 mins by luminescence assay.
The nature of data set [18]: Drug metabolism in deionized water assessed as compound decomposition at 100 degreeC after 10 mins by HPLC analysis relative to control. Type of data set: physicochemical. The note with it: read-out: Drug metabolism. The method, boiled down:
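Thermostability determined by HPLC after heating in deionized water at 100 °C for 10 min; decomposition recorded in percent.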

Data set [19] has as its system BT-474. Kind of data set: Cell cycle arrest in human BT474 cells assessed as accumulation at G2/M phase at 5 uM after 16 hrs by propidium iodide-staining based FACS analysis (reference value: 15.79%). In kind it is functional.
The next data set has as its system AGS. Nature of the data set: Antiproliferative activity against human AGS cells assessed as reduction in cell viability after 48 hrs by MTT assay. Type of data set: functional, cell-based.
In data set [20] the test system is BT-474. Kind of data set: Antiproliferative activity against human BT474 cells assessed as reduction in cell viability after 48 hrs by MTT assay. Type of data set: functional, cell-based. The note with it: BT-474, 48 h.
Data set [21] concerns the target Heat shock protein HSP 90-beta (Homo sapiens) (UniProt P08238). Kind of data set: Inhibition of recombinant human Biotin-labeled N-terminal His/Avi-tagged HSP90beta C-terminal domain (527 to 724 residues) expressed in Escherichia coli interaction with GST-tagged Cyp40 at 1 to 100 uM after 30 mins by Alphascreen assay. The method, boiled down:
as §3

Data set [22] can be described thus: Half life of compound in toluene at 110 degreeC by HPLC analysis. In kind it is physicochemical. The method, boiled down:
as §2

The next data set deals with HepG2. Kind of data set: Antiproliferative activity against human HepG2 cells assessed as reduction in cell viability after 48 hrs by MTT assay. In kind it is functional, cell-based. The note with it: HepG2, 48 h.
The subject of a further data set is MDA-MB-468. Nature of the data set: Antiproliferative activity against human MDA-MB-468 cells assessed as reduction in cell viability after 48 hrs by MTT assay. Type of data set: functional, cell-based. The note with it: MDA-MB-468, 48 h.
The target in data set [23] is T1, Heat shock protein HSP90 (Homo sapiens). Kind of data set: Inhibition of HSP90 in human BT474 cells assessed as decrease in CDK4 protein expression at 1.25 to 5 uM after 24 hrs by Western blot analysis. In kind it is cell-based. The procedure, abridged:
as §1

Data set [24] shares this target. Kind of data set: Inhibition of HSP90 in human BT474 cells assessed as decrease in c-Raf protein expression at 1.25 to 5 uM after 24 hrs by Western blot analysis. Type of data set: cell-based.
A further data set is filed under the species Oryctolagus cuniculus. Nature of the data set: Inhibition of HSP90 in rabbit reticulocyte lysate assessed as decrease in HSP90-dependant refolding of firefly luciferase at 10 uM after 30 mins by luciferase gene based assay. The procedure, abridged:
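Firefly luciferase heat-denatured at 41 °C for 10 min, then added with rabbit reticulocyte lysate to compounds at 10 μM. Renaturation at room temperature for 3 h; luciferin substrate added and luminescence read. Refolding expressed relative to DMSO; novobiocin at 500 μM as reference. Three independent experiments.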

Data set [25] concerns the target Heat shock protein HSP 90-alpha (Homo sapiens) (UniProt P07900). Kind of data set: Inhibition of FITC-geldanamycin binding to human FLAG-tagged HSP90alpha N-terminal domain.
The target of data set [26] is Heat shock protein HSP 90-beta (Homo sapiens) (UniProt P08238). Nature of the data set: Inhibition of recombinant human Biotin-labeled N-terminal His/Avi-tagged HSP90beta C-terminal domain (527 to 724 residues) expressed in Escherichia coli interaction with GST-tagged Cyp40 at 500 uM after 30 mins by Alphascreen assay. The method, boiled down: as §3

Sequence of Heat shock protein HSP 90-beta (Homo sapiens) (P08238 whole entry, the tested form may be a part): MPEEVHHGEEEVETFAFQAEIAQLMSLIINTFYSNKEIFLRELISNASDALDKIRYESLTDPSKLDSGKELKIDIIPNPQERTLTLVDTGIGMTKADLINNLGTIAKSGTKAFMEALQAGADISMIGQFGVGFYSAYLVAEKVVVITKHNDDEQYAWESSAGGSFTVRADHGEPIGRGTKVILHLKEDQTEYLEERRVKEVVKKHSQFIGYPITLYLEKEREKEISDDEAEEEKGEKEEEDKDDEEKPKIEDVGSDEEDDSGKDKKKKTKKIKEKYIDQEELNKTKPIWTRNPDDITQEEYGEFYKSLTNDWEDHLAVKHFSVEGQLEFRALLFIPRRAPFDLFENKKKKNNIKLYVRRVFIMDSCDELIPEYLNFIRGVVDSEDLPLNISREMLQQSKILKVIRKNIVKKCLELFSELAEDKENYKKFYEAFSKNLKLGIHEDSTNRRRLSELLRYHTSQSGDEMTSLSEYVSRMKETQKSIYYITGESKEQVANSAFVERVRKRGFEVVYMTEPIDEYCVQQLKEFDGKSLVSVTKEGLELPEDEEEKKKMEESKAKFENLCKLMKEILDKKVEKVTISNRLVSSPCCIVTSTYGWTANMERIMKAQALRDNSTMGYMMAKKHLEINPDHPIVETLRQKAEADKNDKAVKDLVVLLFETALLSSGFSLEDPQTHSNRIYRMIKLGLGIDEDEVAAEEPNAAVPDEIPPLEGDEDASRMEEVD
Sequence of Luciferin 4-monooxygenase (Photinus pyralis) (P08659 whole entry): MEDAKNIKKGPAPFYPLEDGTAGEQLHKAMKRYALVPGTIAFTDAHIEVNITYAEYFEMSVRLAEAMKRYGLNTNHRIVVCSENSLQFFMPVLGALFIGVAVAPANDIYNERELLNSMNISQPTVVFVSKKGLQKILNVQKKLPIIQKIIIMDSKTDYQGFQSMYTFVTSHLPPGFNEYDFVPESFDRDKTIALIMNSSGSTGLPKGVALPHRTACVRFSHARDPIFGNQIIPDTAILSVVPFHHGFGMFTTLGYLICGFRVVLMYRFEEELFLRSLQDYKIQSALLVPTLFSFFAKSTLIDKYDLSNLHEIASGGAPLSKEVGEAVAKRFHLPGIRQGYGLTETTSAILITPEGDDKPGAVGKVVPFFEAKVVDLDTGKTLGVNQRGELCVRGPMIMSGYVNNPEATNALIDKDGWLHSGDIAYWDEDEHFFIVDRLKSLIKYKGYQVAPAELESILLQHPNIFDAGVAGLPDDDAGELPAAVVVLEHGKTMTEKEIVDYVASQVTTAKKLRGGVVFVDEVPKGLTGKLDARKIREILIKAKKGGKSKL

On to `CC(C)=CCC[C@]1(C)/C=C/[C@@H](OC(=O)C=C(C)C)[C@](C)(O)/C=C/C(=O)/C(CN2CCN(C)CC2)=C\C1`, for which the Activity amounted to 19.49% with BT-474 [1]; 61.89% with BT-474 [4]; 73.18% in the data set with BT-474 [5]; 2.03% with BT-474 [6]; 4.18% in the data set on BT-474 [7]; 5.3% in the data set on BT-474 [8]. Moreover, the Activity entry in the data set filed under Danio rerio is listed as “Non-Toxic”; in the data set on BT-474 [16] it was 8.33%; with BT-474 [19] it was 25.6%. The IC50 in the data set with HeLa was determined as 590 nM; in the data set with A549 it was 940 nM; in the data set on Huh-7, 860 nM; with BEAS-2B, 2840 nM; with SMMC-7721, 2940 nM; in the data set on HL-60 it was 840 nM. The IC50 with SK-BR-3 is 1120 nM; with SW480 it was 800 nM; with MCF7, 550 nM; in the data set with AGS, 860 nM; in the data set with BT-474 [20] it was 2640 nM; in the data set on HepG2, 2260 nM. In addition, in the data set with MDA-MB-468, the half-inhibitory concentration (IC50) was 760 nM. The inhibition entry in data set [2], in data set [3], in [13], in data set [14], in data set [15] and in [21] was “Active” each time. Further, the inhibition entry (in [23]; in data set [24]; in the data set listed under Oryctolagus cuniculus) was “Active” throughout. Besides, the Stability entry in [9] and in data set [11] was “Stable” each time. Also, the half-life worked out at 20 min in [10] and 5 min in data set [22]. In addition, the inhibition result in [12], in data set [17] and in [25] was “inactive” in each case. Besides, in data set [18], the degraded at 10 min was 2.3%.

In the case of `CO[C@@H]1[C@@H](OC(N)=O)[C@@H](O)[C@H](Oc2ccc3c(O)c(NC(=O)c4ccc(O)c(CC=C(C)C)c4)c(=O)oc3c2C)OC1(C)C`, the inhibition entry in data set [21] and in data set [26] was “Active” in each case.
